These results are taken from ChEMBL document CHEMBL4814057, “4-4-(Anilinomethyl)-3-[4-(trifluoromethyl)phenyl]-1H-pyrazol-1-ylbenzoic acid derivatives as potent anti-gram-positive bacterial agents” (Eur J Med Chem, 2021).

A short description of series [1]: Toxicity in CD1 mouse assessed as effect on alkaline phosphatase level in blood at 50 mg/kg, ip administered as single dose measured after 24 hrs. The series is classed as organism-based. The following applies: in vivo. Summed up: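 Male CD-1 mice, 8 weeks, 32–37 g, n = 10 per dose. Single IP injection at 5, 20 or 50 mg/kg in 0.9% saline, filter-sterilized; saline vehicle group. Blood taken by cardiac puncture 24 h later. 14 plasma markers measured on a chemistry panel, reported as mean ± SE. Toxicity judged by significance versus controls, normal ranges, dose-dependence and consistency across organ markers.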

In another series the test system is Staphylococcus aureus. Briefly: Antibiofilm activity against Staphylococcus aureus ATCC 25923 assessed as destruction of biofilm formation at 2 times MIC after 24 hrs by crystal violet staining based assay relative to control. It counts as functional. In outline:
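Overnight culture brought to 0.5 McFarland in PBS, diluted 1:100 in CAMHB with 1% glucose. Inhibition: cells plus compound (in DMSO) at 2x, 1x, 0.5xMIC, 24 h at 35 °C, triplicate. Destruction: 24 h biofilm grown without drug, washed, fresh medium with compound, further 24 h. Then washed, dried, 0.1% crystal violet, solubilized in 33% acetic acid, OD 620 nm. Controls are DMSO-only and broth-only wells.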

Consider `O=C(O)c1ccc(-n2cc(CNc3cc(F)cc(C(F)(F)F)c3)c(-c3ccc(C(F)(F)F)cc3)n2)cc1`, for which the Activity entry was “Non-Toxic” in series [1] and 70% with Staphylococcus aureus.
